Screening results as filed in PubChem BioAssay.
Only some compounds are listed: those with a hit (about 1.8% of all), similar ones and a draw of the others.
TDP2 inh: TDP2 (human) inhibition, absorbance primary screen. O95551. recombinant TDP2, T5PNP hydrolysis, p-nitrophenol absorbance 415 nm. inhibition, % at 12.8 µM. 0.34% of 370,000 active. AID 720702;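 active means inhibition above the mean of all tested compounds plus 3 SD, set per campaign, cut at about 25% in these data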;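 further: 0% = DMSO with enzyme and 100% = buffer with substrate but no TDP2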
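Assay system: recombinant human TDP2 / Reagent: T5PNP substrate at 5 mM, a TopII-DNA adduct mimic / Measured by: epi absorbance from released p-nitrophenol / Evaluation: % inhibition relative to enzyme-containing and enzyme-free wells / Control set: enzyme-free and DMSO wells / Replicates: each compound tested once, singlicate / Schedule: enzyme reaction with compound for 2 h at 37 °C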
MBD2 inh: MBD2-methylated oligo binding inhibition | inhibition, % at 4.4 µM | 0.31% of 370,000 active | TR-FRET, MBD2 binding to methylated oligonucleotide; in the data active means inhibition above about 13%
Target sequence (Q9UBB5 whole entry, looked up): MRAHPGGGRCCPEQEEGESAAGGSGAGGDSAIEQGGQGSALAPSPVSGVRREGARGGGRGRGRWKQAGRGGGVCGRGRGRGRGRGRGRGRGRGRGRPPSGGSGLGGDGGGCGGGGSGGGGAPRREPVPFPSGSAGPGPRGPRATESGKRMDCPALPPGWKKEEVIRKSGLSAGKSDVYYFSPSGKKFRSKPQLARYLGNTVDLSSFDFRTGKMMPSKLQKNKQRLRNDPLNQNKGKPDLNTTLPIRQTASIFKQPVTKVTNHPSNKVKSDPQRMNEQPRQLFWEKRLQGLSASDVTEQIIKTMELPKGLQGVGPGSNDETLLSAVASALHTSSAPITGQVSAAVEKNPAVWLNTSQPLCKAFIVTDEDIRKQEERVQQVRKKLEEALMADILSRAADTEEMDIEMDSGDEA
LEDGF integ inh: blocks HIV-1 LEDGF/p75-dependent DNA integration | TR-FRET IN-LEDGF/p75 DNA integration, Eu/Cy5 | inhibition, % at 3.7 µM | 0.64% of 370,000 active | AID 743269;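 active means inhibition above the screen-wide mean plus 3 SD, cut at about 13% in these data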;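 further: signal is the Cy5 over europium emission ratio at 671 and 618 nm; 0% = plate median of compound wells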
UHRF1 MBD2 ctr: UHRF1 methyl-DNA binding inhibition; Q96T88; UHRF1 binding to methylated oligo, TR-FRET; inhibition, % at 4.4 µM; 0.75% of 370,000 active; AID 687016; in the data active means inhibition above about 21%;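 further: UHRF1 SRA domain binding a hemimethylated CpG hairpin DNA probe; 0% = median of test compound wells and 100% = reference inhibitor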
core dimer inh: HCV core protein dimerization inhibition | TR-FRET GST/Flag-core106 dimerization, 1536-well | 0.33% of 300,000 active | inhibition, % at 5 µM;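 active means inhibition above the mean of all tested compounds plus 3 SD, set per screening campaign, cut at about 45% in these data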
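Test system: GST/Flag-tagged HCV core106 proteins; Medium: KF-containing HEPES buffer, pH 7.45, DTT, CHAPS, BSA; Times: compound-protein-antibody incubation 4 h at 22.5 °C; Detection: TR-FRET 671 and 617 nm emission; Benchmarks: wells lacking GST-core106 and wells with excess unlabelled core106.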
TDP2 confirm: confirmation of human TDP2 inhibitors; inhibition, % at 12.8 µM; recombinant human TDP2, absorbance read-out; shares compounds with TDP2 inh; 22% of 1,100 active; in the data active means inhibition above about 25%;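 further: 0% = vehicle with enzyme and 100% = no enzyme buffer only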
The depositor's hits bear a star; · = no result given.

SMILES	TDP2 inh	MBD2 inh	LEDGF integ inh	UHRF1 MBD2 ctr	core dimer inh	TDP2 confirm
CN(C)c1ccc(C=c2c3ccccc3n3c2c2ccccc2[n+]3C)cc1	1.9	1.4	-12.1	1.7	·	·
O=C(Cc1ccccc1)NC1(O)C(=O)c2ccccc2C1=O	63.6*	-7.7	4.8	-9.1	-22.0	61.6*
COC(=O)[C@]12C[C@H](CC(=O)NCCCN3CCCC3=O)C(=O)N(Cc3ccco3)C1=C[C@H](C(C)C)O[C@@H]2C1CC1	8.9	2.8	-1.7	-3.0	·	·
COc1ccccc1N1CCN(CCCCOc2c(OC)cccc2OC)CC1	27.2*	-2.4	-3.5	3.7	-1.6	-4.5
O=[N+]([O-])c1ccc(CN2CCN(c3ccccc3Cl)CC2)o1	27.2*	-3.4	6.3	0.7	7.3	17.9
CC(C)COCc1ccc(O)c2ncccc12	3.6	-2.0	-2.1	13.9	2.9	·
CCN(CC)c1cc(Cl)c2nonc2c1N	33.4*	-3.2	-3.4	-9.5	-2.2	9.5
COCCN1C=C2C(=O)C(C)(OC(=O)CCC(=O)OC)C(=O)C=C2C=C1C1CC1 (configuration not stated)	·	·	·	·	-13.0	·
CC(C)=CCC[C@@]1(C(=O)O)[C@@H]2C/C=C(\C)CC/C=C(\C)CC[C@H]1[C@]1(CC2)CO1	6.0	2.8	3.6	2.5	·	·
Cc1ccc2c(c1)C1CS(=O)(=O)N(Cc3ccc(F)cc3)CN1C2 (configuration not stated)	2.0	1.7	1.1	-4.8	·	·
COc1ccc(/C=C2/C(=O)N(Cc3ccccc3)N=C2C)cc1	70.8*	-9.4	3.8	1.1	9.1	14.1
Cc1cccc(-n2c3nc(=O)[nH]c(=O)c-3cc3cc([N+](=O)[O-])ccc32)c1	54.1*	-6.7	3.6	-2.5	8.3	47.2*
COc1cccc(/C=C2\SC(=S)N(CC(=O)N(C)C3CCS(=O)(=O)C3)C2=O)c1 (configuration not stated)	30.1*	8.8	2.4	23.5*	-7.3	-3.1
C/C(=N\NC(=O)C1CCCN(S(=O)(=O)c2ccccc2)C1)c1ccncc1 (configuration not stated)	-11.8	3.2	-0.1	-2.5	1.3	·
COc1ccc(-n2c(N)c(C(=O)NCc3ccco3)c3nc4ccccc4nc32)cc1	26.9*	-9.2	6.2	-7.2	7.8	2.6
COc1ccc(CCNC(=O)c2ccccc2)cc1	69.7*	1.6	-3.9	-1.1	-2.0	2.1
COc1ccc(/C=C/C(=O)NC2CCN(Cc3ccccc3)CC2)cc1OC	27.9*	0.4	1.3	-3.9	-4.7	-8.4
COc1cc(OC)c(NC(=O)CCNS(=O)(=O)c2ccc3c(c2)CC(C)N3C(C)=O)cc1Cl (configuration not stated)	31.3*	3.2	1.3	-3.1	-19.9	4.0
COc1ccccc1OCc1ccc(C(=O)N(C)C)o1	-4.8	-2.0	0.8	0.8	-3.4	·
COc1ccc(N2CCN(CCCNC(=O)CCc3ccc(F)cc3)CC2)cc1	-2.5	3.0	-2.1	-0.8	·	·
CC(C)(CO)NCc1cc(Br)ccc1OCc1ccccc1	5.4	2.6	-3.5	2.5	-2.1	·
CCOc1ccc(Oc2c(Cl)cnn(Cc3cccc4ccccc34)c2=O)cc1	-1.6	4.5	-1.0	2.0	·	·
CCCC(=O)OCCNc1cc(SCc2ccco2)c2nonc2c1[N+](=O)[O-]	13.2	-2.4	3.6	-6.4	20.5	·
CC(C)c1ccc(NC(=O)NCc2ccccn2)cc1	52.2*	0.9	-4.5	-2.8	-5.8	3.2
CCC(NC(=O)Nc1ccc(O)cc1)(C(F)(F)F)C(F)(F)F	26.8*	-10.9	15.1*	8.7	-9.1	5.2
COc1ccc([C@H]2OC(=O)C[C@H]2C(=O)N2CCN(c3ccccc3Cl)CC2)cc1OC	-11.0	-4.1	-0.1	-3.2	·	·
